Laboratory results as given in ChEMBL document CHEMBL1156266, “Antisense oligonucleotides containing conformationally constrained 2',4'-(N-methoxy)aminomethylene and 2',4'-aminooxymethylene and 2'-O,4'-C-aminomethylene bridged nucleoside analogues show improved potency in animal models” (J Med Chem, 2010).
Active and inactive are the calls of the source. No cut-off for these calls is given here.

Tests used:
Mus musculus [1] = experiment: Toxicity in BALB/c mouse assessed as effect on body weight at 0.5 to 14.8 mg/kg, ip administered twice a week for 3 weeks measured after 72 hrs of last dose; type: organism-based; design: dose 0.5-14.8 mg/kg, route intraperitoneal; settings: in vivo
Summary of the method: (§1)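 Male Balb/c mice, ip ASO in PBS twice weekly for 3 weeks at four dose levels. Body weight recorded before each dose. Killed 3 days after last dose. Organ weights normalized to body weight, expressed relative to the saline-treated group.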

Mus musculus [2] = experiment: Hepatotoxicity in BALB/c mouse assessed as liver ALT level at 0.5 to 14.8 mg/kg, ip administered twice a week for 3 weeks measured after 72 hrs of last dose; type: toxicity, organism-based; design: dose 0.5-14.8 mg/kg, route intraperitoneal; settings: in vivo
Summary of the method: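 Male 6-week-old Balb/c mice dosed ip in PBS twice weekly for 3 weeks: 0.7–23 mg/kg (four levels) or 0.5–14.6/14.8 mg/kg. Killed 72 h after final dose. Plasma from cardiac-puncture blood, ALT on clinical bioanalyzer. Errors are SD.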

Mus musculus [3] = experiment: Toxicity in BALB/c mouse assessed as effect on kidney weight at 0.5 to 14.8 mg/kg, ip administered twice a week for 3 weeks measured after 72 hrs of last dose; type: organism-based; design: dose 0.5-14.8 mg/kg, route intraperitoneal; settings: in vivo; summary of the method: as §1
[4] = Reduction in PTEN mRNA expression in mouse bEND.3 cells after 24 hrs by qRT-PCR analysis; type: functional, cell-based; settings: for IC50: BEND3, 24 h
Summary of the method: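 bEnd.3 cells in DMEM/10% FBS, seeded at 1 × 10^4 cells/well the day before. Transfected 4 h at 37 °C with Lipofectin 3 μg/mL in OptiMEM, eight 1:2 dilutions (40 nM to 312.5 pM), then refed with complete medium for 24 h. PTEN RNA by qRT-PCR, normalized to cyclophilin A, as % untreated control. Triplicate plates. IC50 from sigmoidal fit, top 100%, bottom 0%.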

Mus musculus [5] = experiment: Toxicity in BALB/c mouse assessed as effect on liver weight at 0.5 to 14.8 mg/kg, ip administered twice a week for 3 weeks measured after 72 hrs of last dose; type: organism-based; design: dose 0.5-14.8 mg/kg, route intraperitoneal; settings: in vivo; summary of the method: as §1
Mus musculus [6] = experiment: Reduction in PTEN mRNA expression in ip dosed BALB/c mouse liver administered twice a week for 3 weeks measured after 72 hrs of last dose by RT-PCR analysis; type: functional
Summary of the method: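 Male Balb/c mice, 6-week-old, ASO in PBS ip twice weekly for 3 weeks, four dose levels. Killed 72 h after last dose. Liver homogenized in guanidine isothiocyanate buffer, RNA column-purified. PTEN RNA by fluorescence qRT-PCR, normalized to cyclophilin A. Errors are SD.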

Mus musculus [7] = experiment: Toxicity in BALB/c mouse assessed as increase in spleen weight at 0.5 to 14.8 mg/kg, ip administered twice a week for 3 weeks measured after 72 hrs of last dose; type: organism-based; design: dose 0.5-14.8 mg/kg, route intraperitoneal; settings: in vivo; summary of the method: as §1
Nucleic Acid = experiment: Binding affinity to mouse PTEN mRNA assessed as melting temperature at 4 uM by thermal denaturation assay; type: nucleic-acid assay
Summary of the method: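 Duplex with complementary length-matched RNA; UV absorbance versus temperature curves in 100 mM Na+, 10 mM phosphate, 0.1 mM EDTA, 4 μM each strand. Tm is the average of two experiments.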

Mus musculus [8] = experiment: Reduction in PTEN mRNA expression in BALB/c mouse liver at 37 mg/kg, ip administered once a week for 3 weeks measured after 72 hrs of last dose by RT-PCR analysis; type: functional, organism-based; design: dose 37 mg/kg

SMILES	Activity (Mus musculus [1])	Activity (Mus musculus [2])	Activity (Mus musculus [3])	Activity [4]	IC50 [4] [nM]	Activity (Mus musculus [5])	Activity (Mus musculus [6])	ED50 (Mus musculus [6]) [mg/kg]	Activity (Mus musculus [7])	Tm (Nucleic Acid) [°C]	Activity (Mus musculus [8])
CON1C[C@@]2(COP(O)(=S)O[C@H]3[C@H]4ON(OC)C[C@@]3(COP(O)(=S)O[C@H]3[C@@H](O)[C@H](n5ccc(N)nc5=O)O[C@@H]3COP(O)(=S)O[C@H]3[C@@H](O)[C@H](n5cnc6c(=O)[nH]c(N)nc65)O[C@@H]3COP(O)(=S)O[C@H]3[C@@H](O)[C@H](n5cnc6c(=O)[nH]c(N)nc65)O[C@@H]3COP(O)(=S)O[C@H]3C[C@H](n5cc(C)c(=O)[nH]c5=O)O[C@@H]3COP(O)(=S)O[C@H]3[C@@H](O)[C@H](n5ccc(N)nc5=O)O[C@@H]3COP(O)(=S)O[C@H]3[C@@H](O)[C@H](n5cnc6c(N)ncnc65)O[C@@H]3COP(O)(=S)O[C@H]3[C@@H](O)[C@H](n5ccc(N)nc5=O)O[C@@H]3COP(O)(=S)O[C@H]3[C@@H](O)[C@H](n5cnc6c(=O)[nH]c(N)nc65)O[C@@H]3COP(O)(=S)O[C@H]3[C@@H](O)[C@H](n5cnc6c(N)ncnc65)O[C@@H]3COP(O)(=S)O[C@H]3C[C@H](n5cc(C)c(=O)[nH]c5=O)O[C@@H]3COP(O)(=S)O[C@H]3[C@H]5ON(OC)C[C@@]3(COP(O)(=S)O[C@H]3[C@H]6ON(OC)C[C@@]3(CO)O[C@H]6n3cc(C)c(N)nc3=O)O[C@H]5n3cc(C)c(=O)[nH]c3=O)O[C@H]4n3cc(C)c(N)nc3=O)O[C@@H](n3cc(C)c(=O)[nH]c3=O)[C@H](O1)[C@@H]2O (stereo not given in full)	Non-toxic	Non-toxic	Non-toxic	Dose-dependent effect	3.1	Non-toxic	Dose-dependent effect	8	Toxic	57.7	
Cc1cn([C@H]2C[C@H](OP(O)(=S)OC[C@H]3O[C@@H](n4cnc5c(=O)[nH]c(N)nc54)[C@H](O)[C@@H]3OP(O)(=S)OC[C@H]3O[C@@H](n4cnc5c(=O)[nH]c(N)nc54)[C@H](O)[C@@H]3OP(O)(=S)OC[C@H]3O[C@@H](n4ccc(N)nc4=O)[C@H](O)[C@@H]3OP(O)(=S)OC[C@H]3O[C@@H](n4ccc(N)nc4=O)[C@H](O)[C@@H]3OP(O)(=S)OC[C@H]3O[C@@H](n4cc(C)c(=O)[nH]c4=O)C[C@@H]3O)[C@@H](COP(O)(=S)O[C@H]3[C@@H](O)[C@H](n4ccc(N)nc4=O)O[C@@H]3COP(O)(=S)O[C@H]3[C@@H](O)[C@H](n4cnc5c(N)ncnc54)O[C@@H]3COP(O)(=S)O[C@H]3[C@@H](O)[C@H](n4ccc(N)nc4=O)O[C@@H]3COP(O)(=S)O[C@H]3[C@@H](O)[C@H](n4cnc5c(=O)[nH]c(N)nc54)O[C@@H]3COP(O)(=S)O[C@H]3[C@@H](O)[C@H](n4cnc5c(N)ncnc54)O[C@@H]3COP(O)(=S)O[C@H]3C[C@H](n4cc(C)c(=O)[nH]c4=O)O[C@@H]3COP(O)(=S)O[C@H]3C[C@H](n4cc(C)c(=O)[nH]c4=O)O[C@@H]3COP(O)(=S)O[C@H]3[C@@H](O)[C@H](n4ccc(N)nc4=O)O[C@@H]3CO)O2)c(=O)[nH]c1=O (stereo not given in full)										48.5	
COCCO[C@@H]1[C@H](O)[C@@H](COP(O)(=S)O[C@H]2[C@@H](OCCOC)[C@H](n3ccc(N)nc3=O)O[C@@H]2COP(O)(=S)O[C@H]2[C@@H](O)[C@H](n3ccc(N)nc3=O)O[C@@H]2COP(O)(=S)O[C@H]2[C@@H](O)[C@H](n3cnc4c(=O)[nH]c(N)nc43)O[C@@H]2COP(O)(=S)O[C@H]2[C@@H](O)[C@H](n3cnc4c(=O)[nH]c(N)nc43)O[C@@H]2COP(O)(=S)O[C@H]2C[C@H](n3cc(C)c(=O)[nH]c3=O)O[C@@H]2COP(O)(=S)O[C@H]2[C@@H](O)[C@H](n3ccc(N)nc3=O)O[C@@H]2COP(O)(=S)O[C@H]2[C@@H](O)[C@H](n3cnc4c(N)ncnc43)O[C@@H]2COP(O)(=S)O[C@H]2[C@@H](O)[C@H](n3ccc(N)nc3=O)O[C@@H]2COP(O)(=S)O[C@H]2[C@@H](O)[C@H](n3cnc4c(=O)[nH]c(N)nc43)O[C@@H]2COP(O)(=S)O[C@H]2[C@@H](O)[C@H](n3cnc4c(N)ncnc43)O[C@@H]2COP(O)(=S)O[C@H]2C[C@H](n3cc(C)c(=O)[nH]c3=O)O[C@@H]2COP(O)(=S)O[C@H]2[C@@H](OCCOC)[C@H](n3ccc(=O)[nH]c3=O)O[C@@H]2COP(O)(=S)O[C@H]2[C@@H](OCCOC)[C@H](n3ccc(N)nc3=O)O[C@@H]2CO)O[C@H]1n1ccc(=O)[nH]c1=O (stereo not given in full)				Dose-dependent effect	34.7			> 45		51.3	
Cc1cn([C@@H]2O[C@]3(CO)CNO[C@@H]2[C@@H]3OP(O)(=S)OC[C@]23CNO[C@@H]([C@H](n4cc(C)c(=O)[nH]c4=O)O2)[C@@H]3OP(O)(=S)OC[C@H]2O[C@@H](n3cc(C)c(=O)[nH]c3=O)C[C@@H]2OP(O)(=S)OC[C@H]2O[C@@H](n3cnc4c(N)ncnc43)[C@H](O)[C@@H]2OP(O)(=S)OC[C@H]2O[C@@H](n3cnc4c(=O)[nH]c(N)nc43)[C@H](O)[C@@H]2OP(O)(=S)OC[C@H]2O[C@@H](n3ccc(N)nc3=O)[C@H](O)[C@@H]2OP(O)(=S)OC[C@H]2O[C@@H](n3cnc4c(N)ncnc43)[C@H](O)[C@@H]2OP(O)(=S)OC[C@H]2O[C@@H](n3ccc(N)nc3=O)[C@H](O)[C@@H]2OP(O)(=S)OC[C@H]2O[C@@H](n3cc(C)c(=O)[nH]c3=O)C[C@@H]2OP(O)(=S)OC[C@H]2O[C@@H](n3cnc4c(=O)[nH]c(N)nc43)[C@H](O)[C@@H]2OP(O)(=S)OC[C@H]2O[C@@H](n3cnc4c(=O)[nH]c(N)nc43)[C@H](O)[C@@H]2OP(O)(=S)OC[C@H]2O[C@@H](n3ccc(N)nc3=O)[C@H](O)[C@@H]2OP(O)(=S)OC[C@]23CNO[C@@H]([C@H](n4cc(C)c(N)nc4=O)O2)[C@@H]3OP(O)(=S)OC[C@]23CNO[C@@H]([C@H](n4cc(C)c(=O)[nH]c4=O)O2)[C@@H]3O)c(=O)nc1N (stereo not given in full)				Dose-dependent effect	3.2			> 37		57.7	inactive
Cc1cn([C@H]2C[C@H](OP(O)(=S)OC[C@H]3O[C@@H](n4cnc5c(=O)[nH]c(N)nc54)[C@H](O)[C@@H]3OP(O)(=S)OC[C@H]3O[C@@H](n4cnc5c(=O)[nH]c(N)nc54)[C@H](O)[C@@H]3OP(O)(=S)OC[C@H]3O[C@@H](n4ccc(N)nc4=O)[C@H](O)[C@@H]3OP(O)(=S)OC[C@]34CO[C@@H]([C@H](n5ccc(N)nc5=O)O3)[C@@H]4OP(O)(=S)OC[C@]34CO[C@@H]([C@H](n5ccc(=O)[nH]c5=O)O3)[C@@H]4O)[C@@H](COP(O)(=S)O[C@H]3[C@@H](O)[C@H](n4ccc(N)nc4=O)O[C@@H]3COP(O)(=S)O[C@H]3[C@@H](O)[C@H](n4cnc5c(N)ncnc54)O[C@@H]3COP(O)(=S)O[C@H]3[C@@H](O)[C@H](n4ccc(N)nc4=O)O[C@@H]3COP(O)(=S)O[C@H]3[C@@H](O)[C@H](n4cnc5c(=O)[nH]c(N)nc54)O[C@@H]3COP(O)(=S)O[C@H]3[C@@H](O)[C@H](n4cnc5c(N)ncnc54)O[C@@H]3COP(O)(=S)O[C@H]3C[C@H](n4cc(C)c(=O)[nH]c4=O)O[C@@H]3COP(O)(=S)O[C@H]3[C@H]4OC[C@@]3(COP(O)(=S)O[C@H]3[C@H]5OC[C@@]3(CO)O[C@H]5n3ccc(N)nc3=O)O[C@H]4n3ccc(=O)[nH]c3=O)O2)c(=O)[nH]c1=O (stereo not given in full)										58	
Cc1cn([C@@H]2O[C@]3(CO)CON(C)[C@@H]2[C@@H]3OP(O)(=S)OC[C@]23CON(C)[C@@H]([C@H](n4cc(C)c(=O)[nH]c4=O)O2)[C@@H]3OP(O)(=S)OC[C@H]2O[C@@H](n3cc(C)c(=O)[nH]c3=O)C[C@@H]2OP(O)(=S)OC[C@H]2O[C@@H](n3cnc4c(N)ncnc43)[C@H](O)[C@@H]2OP(O)(=S)OC[C@H]2O[C@@H](n3cnc4c(=O)[nH]c(N)nc43)[C@H](O)[C@@H]2OP(O)(=S)OC[C@H]2O[C@@H](n3ccc(N)nc3=O)[C@H](O)[C@@H]2OP(O)(=S)OC[C@H]2O[C@@H](n3cnc4c(N)ncnc43)[C@H](O)[C@@H]2OP(O)(=S)OC[C@H]2O[C@@H](n3ccc(N)nc3=O)[C@H](O)[C@@H]2OP(O)(=S)OC[C@H]2O[C@@H](n3cc(C)c(=O)[nH]c3=O)C[C@@H]2OP(O)(=S)OC[C@H]2O[C@@H](n3cnc4c(=O)[nH]c(N)nc43)[C@H](O)[C@@H]2OP(O)(=S)OC[C@H]2O[C@@H](n3cnc4c(=O)[nH]c(N)nc43)[C@H](O)[C@@H]2OP(O)(=S)OC[C@H]2O[C@@H](n3ccc(N)nc3=O)[C@H](O)[C@@H]2OP(O)(=S)OC[C@]23CON(C)[C@@H]([C@H](n4cc(C)c(N)nc4=O)O2)[C@@H]3OP(O)(=S)OC[C@]23CON(C)[C@@H]([C@H](n4cc(C)c(=O)[nH]c4=O)O2)[C@@H]3O)c(=O)nc1N (stereo not given in full)	Non-toxic	Non-toxic	Non-toxic	Dose-dependent effect	3.4	Non-toxic	Dose-dependent effect	11		55.4	
